Laboratory results as given in ChEMBL document CHEMBL3414433, “Discovery and profiling of a selective and efficacious Syk inhibitor” (J Med Chem, 2015).
Activity calls are given as the source filed them. No cut-off for these calls is given here.

Key:
[1] = Cytotoxicity against C57BL/6 mouse bone marrow cells assessed as growth inhibition preincubated for 4 days followed by [3H]-thymidine addition measured after 5 hrs by betaplate counting analysis; format: cell-based, Bone marrow cell; conditions: Mus musculus, C57BL/6, Bone marrow cell
[2] = molecular target: T1, Tyrosine-protein kinase SYK (Homo sapiens, UniProt P43405); assay: Inhibition of Syk in anti-CD32 stimulated CD14+ human monocytes assessed as phospho-SLP76 level preincubated for 30 mins followed by anti-CD32 stimulation measured after 5 mins by flow cytometric analysis
[3] = molecular target: T2, Voltage-gated inwardly rectifying potassium channel KCNH2 (Homo sapiens, UniProt Q12809); assay: Inhibition of human ERG expressed in CHO cells by automated Qpatch clamp assay; format: cell-based
[4] = Clearance in Sprague-Dawley rat at 1 mg/kg, iv and 3 mg/kg, po administered as cassette dosing; format: ADME, organism-based; conditions: in vivo
Method in brief: (§1)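 Rat PK: i.v. 1 mg/kg in NMP/PEG200 (3:7); p.o. 3 mg/kg in CMC/water/Tween (0.5:99:0.5). Exposure values dose normalized.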

Rattus norvegicus [5] = assay: Dose normalized AUC in Sprague-Dawley rat at 3 mg/kg, po administered as cassette dosing; format: ADME, organism-based; set-up: dose 3 mg/kg, route oral; conditions: in vivo; method in brief: as §1
[6] = Mean residence time in Beagle dog at 0.1 mg/kg, iv and 0.3 mg/kg, po; format: ADME, organism-based, Canis lupus familiaris; conditions: in vivo
Method in brief: (§2)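 Beagle dogs dosed one-in-one. The i.v. dose was 0.1 mg/kg in NMP/PEG200 (3:7), and the p.o. dose was 0.3 mg/kg in MC/water (0.5:99.5). Blood levels were followed after each route.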

Canis familiaris [7] = assay: Dose normalized AUC in Beagle dog at 0.1 mg/kg, iv; format: ADME, organism-based, Canis lupus familiaris; set-up: dose 0.1 mg/kg, route intravenous; conditions: in vivo
Method in brief: (§3)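 One-in-one dosing in Beagle dogs: i.v. 0.1 mg/kg in NMP/PEG200 (3:7); p.o. 0.3 mg/kg in MC/water (0.5:99.5). Exposure values dose normalized.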

Canis familiaris [8] = assay: Dose normalized Cmax in Beagle dog at 0.1 mg/kg, iv and 0.3 mg/kg, po; format: ADME, organism-based, Canis lupus familiaris; conditions: in vivo; method in brief: as §3
[9] = molecular target: Serine/threonine-protein kinase PAK 4 (Homo sapiens, UniProt O96013); assay: Competitive binding affinity to human PAK4
[10] = molecular target: T1, Tyrosine-protein kinase SYK; assay: Competitive binding affinity to human SYK
Method in brief: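 Kd was then determined for the kinases affected at that concentration.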

[11] = molecular target: T3, Tyrosine-protein kinase ZAP-70 (Homo sapiens, UniProt P43403); assay: Competitive binding affinity to human ZAP70
T3 sequence (P43403 whole entry): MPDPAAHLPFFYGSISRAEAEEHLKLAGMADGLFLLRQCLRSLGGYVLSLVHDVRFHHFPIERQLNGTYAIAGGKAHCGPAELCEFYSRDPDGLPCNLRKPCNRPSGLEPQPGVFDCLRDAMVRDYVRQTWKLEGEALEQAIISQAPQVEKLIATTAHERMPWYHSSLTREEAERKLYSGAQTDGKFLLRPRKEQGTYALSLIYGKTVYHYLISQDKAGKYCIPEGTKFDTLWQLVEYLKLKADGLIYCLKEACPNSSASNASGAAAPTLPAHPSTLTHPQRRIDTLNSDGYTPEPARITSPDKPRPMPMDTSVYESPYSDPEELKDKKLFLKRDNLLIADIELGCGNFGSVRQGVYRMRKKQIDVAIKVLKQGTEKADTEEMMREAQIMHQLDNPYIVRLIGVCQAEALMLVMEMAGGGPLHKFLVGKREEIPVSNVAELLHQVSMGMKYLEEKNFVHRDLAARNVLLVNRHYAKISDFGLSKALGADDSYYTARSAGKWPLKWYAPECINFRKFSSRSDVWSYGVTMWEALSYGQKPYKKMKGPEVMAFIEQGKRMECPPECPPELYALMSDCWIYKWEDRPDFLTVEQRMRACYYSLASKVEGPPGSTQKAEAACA

[12] = molecular target: T3, Tyrosine-protein kinase ZAP-70; assay: Inhibition of ZAP70 in anti-CD3 stimulated human Jurkat T cells assessed as SLP76 phosphorylation at Y128 preincubated for 30 mins followed by anti-CD3 stimulation measured after 2 mins by FACS analysis; format: cell-based
Method in brief: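 Jurkat T cells washed in RPMI/0.1% FCS, preincubated with compound 30 min at 37 °C, stimulated with anti-TCR OKT3 (30 μg/mL final) 2 min at 37 °C, fixed in 2% PFA, permeabilized in 90% methanol, stained anti-SLP76 pY128 80 min at RT; flow cytometry. IC50 from factor F = MFI × percent positive cells.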

[13] = Volume of distribution at steady state in Beagle dog at 0.1 mg/kg, iv and 0.3 mg/kg, po; format: ADME, organism-based, Canis lupus familiaris; conditions: in vivo, read-out: Vdss; method in brief: as §2
Rattus norvegicus [14] = assay: In vivo inhibition of Syk in Lewis rat assessed as reduction in FcgR-induced SLP76 phosphorylation in peripheral blood monocytes at 22 mg/kg, po measured after 4 hrs relative to vehicle-treated control; format: functional
Method in brief: (§4)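 Single oral dose of 22 mg/kg to Lewis rats; blood sampled at 2, 4 and 24 h after dosing for compound level and ex vivo FcγR-induced phospho-SLP76 in peripheral blood monocytes.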

Rattus norvegicus [15] = assay: In vivo inhibition of Syk in Lewis rat assessed as reduction in FcgR-induced SLP76 phosphorylation in peripheral blood monocytes at 22 mg/kg, po measured after 24 hrs relative to vehicle-treated control; format: functional; method in brief: as §4
Rattus norvegicus [16] = assay: Increase in body weight gain in Lewis rat collagen-induced arthritis model at 3 to 30 mg/kg, po qd administered on day 15 post immunization measured up to day 28; format: functional, organism-based
Method in brief: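 Lewis rats with collagen-induced arthritis, randomized once joints swelled and given 3, 10 or 30 mg/kg p.o. once daily from day 15 to 28; animals weighed regularly throughout, compared against vehicle-treated rats.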

Rattus norvegicus [17] = assay: Antiarthritic activity in Lewis rat collagen-induced arthritis model assessed as reduction of joint damage/erosions in hind paw at 3 to 30 mg/kg, po qd administered on day 15 post immunization measured after day 28 by Giemsa/safranin O staining-based assay; format: functional, organism-based
Method in brief: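 Female Lewis rats (140−160 g), arthritis induced by porcine collagen immunization (day 0) and boost (day 7); rats with swollen joints randomized, dosed orally once daily from day 15 to day 28. Hind paws taken on day 28, fixed in 10% buffered formalin for 48 h, decalcified over 16 days, paraffin-embedded; 3 μm sections stained with Giemsa and safranin O and scored.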

[18] = Drug uptake in blood of Lewis rat collagen-induced arthritis model at 30 mg/kg, po qd administered on day 15 post immunization measured at 8 hrs on day 18; format: ADME, organism-based; set-up: dose 30 mg/kg, route oral; conditions: read-out: Drug uptake
Method in brief: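 Collagen-arthritic Lewis rats given 3, 10 or 30 mg/kg p.o. once daily from day 15; blood levels measured on day 18 (third day of treatment) at 4, 8 and 24 h after dosing.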

Rattus norvegicus [19] = assay: In vivo inhibition of Syk in Lewis rat assessed as reduction in FcgR-induced SLP76 phosphorylation in peripheral blood monocytes at 3 to 30 mg/kg, po measured after 2 to 24 hrs; format: functional, organism-based; set-up: route oral
Rattus norvegicus [20] = organism: Rattus norvegicus; assay: Hepatotoxicity in rat assessed as portal inflammation measured for 4 weeks by GLP study; format: toxicity, organism-based; conditions: in vivo, 672 h
Canis familiaris [21] = organism: Canis familiaris; assay: Hepatotoxicity in dog assessed as single necrosis of hepatocytes measured for 4 weeks by GLP study; format: toxicity, organism-based, Canis lupus familiaris, Hepatocyte; conditions: 672 h
Canis familiaris [22] = organism: Canis familiaris; assay: Hepatotoxicity in dog assessed as bile plugs measured for 4 weeks by GLP study; format: toxicity, organism-based, Canis lupus familiaris; conditions: in vivo, 672 h
[23] = molecular target: T2, Voltage-gated inwardly rectifying potassium channel KCNH2; assay: Inhibition of human ERG by GLP study

T2 sequence (Q12809 whole entry): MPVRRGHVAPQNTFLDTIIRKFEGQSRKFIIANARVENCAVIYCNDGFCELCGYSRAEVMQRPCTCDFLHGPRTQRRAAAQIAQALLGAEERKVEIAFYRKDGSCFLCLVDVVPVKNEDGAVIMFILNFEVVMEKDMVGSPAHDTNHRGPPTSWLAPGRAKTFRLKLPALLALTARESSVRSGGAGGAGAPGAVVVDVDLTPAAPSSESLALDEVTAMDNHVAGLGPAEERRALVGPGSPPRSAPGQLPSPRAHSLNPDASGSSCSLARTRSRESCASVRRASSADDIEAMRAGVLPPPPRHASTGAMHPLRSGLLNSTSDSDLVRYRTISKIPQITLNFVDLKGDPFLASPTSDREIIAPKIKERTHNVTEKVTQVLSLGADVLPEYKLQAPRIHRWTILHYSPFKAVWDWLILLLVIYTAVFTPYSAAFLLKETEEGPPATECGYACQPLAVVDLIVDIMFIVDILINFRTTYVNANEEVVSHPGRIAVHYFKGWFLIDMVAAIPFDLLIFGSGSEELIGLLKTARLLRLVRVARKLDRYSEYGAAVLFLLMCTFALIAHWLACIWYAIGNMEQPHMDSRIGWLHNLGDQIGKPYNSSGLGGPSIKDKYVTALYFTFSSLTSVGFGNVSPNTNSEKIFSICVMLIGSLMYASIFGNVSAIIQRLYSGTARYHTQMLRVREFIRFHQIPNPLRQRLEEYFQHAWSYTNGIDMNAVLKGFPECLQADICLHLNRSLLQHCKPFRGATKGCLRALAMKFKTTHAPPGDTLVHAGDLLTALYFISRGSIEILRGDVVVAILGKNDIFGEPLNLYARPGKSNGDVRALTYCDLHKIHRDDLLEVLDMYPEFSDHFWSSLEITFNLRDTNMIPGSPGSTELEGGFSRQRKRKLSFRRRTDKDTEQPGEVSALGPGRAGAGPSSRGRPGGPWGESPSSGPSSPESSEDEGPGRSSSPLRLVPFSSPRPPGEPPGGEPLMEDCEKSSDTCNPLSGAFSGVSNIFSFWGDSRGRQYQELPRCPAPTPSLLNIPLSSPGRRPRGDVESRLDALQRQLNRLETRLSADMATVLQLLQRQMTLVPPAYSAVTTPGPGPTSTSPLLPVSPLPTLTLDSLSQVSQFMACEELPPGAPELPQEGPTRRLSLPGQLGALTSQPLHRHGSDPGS
Chain of Serine/threonine-protein kinase PAK 4 (O96013 whole entry): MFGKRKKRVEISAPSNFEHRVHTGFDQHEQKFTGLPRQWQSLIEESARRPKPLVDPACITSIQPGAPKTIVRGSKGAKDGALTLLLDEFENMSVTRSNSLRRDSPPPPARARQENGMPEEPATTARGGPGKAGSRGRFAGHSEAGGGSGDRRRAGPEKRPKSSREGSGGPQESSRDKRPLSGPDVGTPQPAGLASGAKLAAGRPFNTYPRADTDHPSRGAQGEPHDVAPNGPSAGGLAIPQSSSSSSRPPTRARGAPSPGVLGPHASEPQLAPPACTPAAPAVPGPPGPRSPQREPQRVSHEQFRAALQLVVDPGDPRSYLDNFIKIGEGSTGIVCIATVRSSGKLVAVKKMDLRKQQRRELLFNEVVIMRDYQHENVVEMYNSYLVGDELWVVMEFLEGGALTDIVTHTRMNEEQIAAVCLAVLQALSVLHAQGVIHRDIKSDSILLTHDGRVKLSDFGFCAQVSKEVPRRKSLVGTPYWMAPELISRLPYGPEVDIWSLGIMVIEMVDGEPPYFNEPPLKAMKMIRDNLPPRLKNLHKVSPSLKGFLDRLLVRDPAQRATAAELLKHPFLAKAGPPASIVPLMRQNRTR

- IC50 [2]: 367 nM
- clearance [4]: 31 mL/min/kg
- AUC/dose (Rattus norvegicus [5]): 877 nM·h
- MRT [6]: 8.4 h
- AUC/dose (Canis familiaris [7]): 3414 nM·h
- Cmax/dose (Canis familiaris [8]): 139 nM
- Kd [9]: 17 nM
- Kd [10]: 0.64 nM
- Kd [11]: 65 nM
- IC50 [12]: 2530 nM
- Vd [13]: 6.8 L/kg
- concentration at 8 h [18]: 1720 nM
- IC50 (Rattus norvegicus [19]): 189 nM
Structure (SMILES): NC(=O)c1nnc(N[C@@H]2CCCC[C@@H]2N)nc1Nc1cccc2cc[nH]c12
- IC50 [1]: 9020 nM
- IC50 [3]: 25900 nM
- inhibition in vivo at 22 mg/kg (Rattus norvegicus [14]): 85%
- inhibition in vivo at 22 mg/kg (Rattus norvegicus [15]): 45%
- Activity (Rattus norvegicus [16]): Active
- Activity (Rattus norvegicus [17]): Active
- Activity (Rattus norvegicus [20]): Toxic
- Activity (Canis familiaris [21]): Toxic
- Activity (Canis familiaris [22]): Toxic
- IC50 [23]: 5000 nM
